{"data": "Measured values collected from several papers", "target": "Dual specificity protein kinase CLK4 (CLK4, Homo sapiens, UniProt Q9HAZ1)", "note": "Each line is one published result; the experiments were not run side by side."}
{"SMILES": "CC(C)(O)c1cncc(-c2nc3ccc(F)cc3n2C2CC2)c1", "read-out": "cell-free assay", "method": "competition with immobilised ligand", "concentration": "1 µM", "remaining binding [%]": 54}
{"SMILES": "C=CC(=O)N1CCC(C(=O)NCC(=O)N2CCN(c3nc(-c4cnc(N)nc4C(F)F)nc(N4CCOCC4)n3)CC2)CC1", "read-out": "binding", "method": "competition with immobilised ligand", "concentration": "1 µM", "remaining binding [%]": 100}
{"SMILES": "Cn1cc(Cl)c2c(Oc3c(F)cc(Nc4cc(Cl)nc(N)n4)cc3F)ccnc21", "read-out": "cell-free assay", "method": "competition with immobilised ligand", "concentration": "0.1 µM", "remaining binding [%]": 100}
{"SMILES": "F[C@@H]1CCN(c2nccc(-c3cnn4ncccc34)n2)C1", "read-out": "binding", "concentration": "1 µM", "remaining binding [%]": 60}
{"SMILES": "Cc1nc(N2CC[C@@H](O)C2)ncc1-c1cc(C(F)(F)F)cc2[nH]ncc12", "read-out": "binding", "method": "competition with immobilised ligand", "concentration": "1 µM", "remaining binding [%]": 92}
{"SMILES": "CN(C)c1nccc(-c2cnc3ncccn23)n1", "read-out": "binding", "concentration": "1 µM", "remaining binding [%]": 14}
{"SMILES": "C[C@@H](c1ccc(-n2cnc3c(N)ncnc32)cc1)N1CCc2nn(C)c(Cc3ccccc3)c2C1=O", "read-out": "binding", "method": "competition with immobilised ligand", "concentration": "0.1 µM", "remaining binding [%]": 100}
{"SMILES": "COc1ccnn2ncc(-c3ccnc(N(C)C)n3)c12", "read-out": "binding", "concentration": "1 µM", "remaining binding [%]": 4.2}
{"SMILES": "O=C(c1ccc(Nc2ncc(Cl)c(-c3ccc(Cl)s3)n2)cc1)N1CCC(N2CCCC2)CC1", "read-out": "binding", "method": "competition with immobilised ligand", "concentration": "1 µM", "remaining binding [%]": 2.1}
{"SMILES": "COc1ncc2cc3ccccc3nc2c1C#N", "read-out": "cell-free assay", "method": "competition with immobilised ligand", "concentration": "5 µM", "remaining binding [%]": 86}
{"SMILES": "N[C@@H]1CCN(c2nccc(-c3cnn4ncccc34)n2)C1", "read-out": "binding", "concentration": "1 µM", "remaining binding [%]": 25}
{"SMILES": "O=S(=O)(NC1CCC(c2cc(F)ccc2F)(S(=O)(=O)c2ccc(Cl)cc2)CC1)C(F)(F)F (stereo not shown)", "read-out": "cell-free assay", "method": "competition with immobilised ligand", "concentration": "1 µM", "remaining binding [%]": 84}
{"SMILES": "O=C(c1ccc(Nc2ncc(Cl)c(-c3cc4ccccc4s3)n2)cc1)N1CCC(N2CCCC2)CC1", "read-out": "binding", "method": "competition with immobilised ligand", "concentration": "1 µM", "remaining binding [%]": 0}
{"SMILES": "O=C(NCC1CCOCC1)c1n[nH]cc1NC(=O)c1c(F)cccc1F", "read-out": "binding", "method": "competition with immobilised ligand", "concentration": "1 µM", "remaining binding [%]": 32}
{"SMILES": "CO[C@@H](C)c1c(Nc2ccc([C@H](N(C)C(=O)C3CCS(=O)(=O)CC3)C(F)(F)F)cc2)cnc2cc(Cl)nn12", "read-out": "cell-free assay", "method": "competition with immobilised ligand", "concentration": "1 µM", "remaining binding [%]": 94}
{"SMILES": "O=C(NCCCN1CCOCC1)c1ccc(Nc2ncc(Cl)c(-c3ccc(Cl)s3)n2)cc1", "read-out": "binding", "method": "competition with immobilised ligand", "concentration": "1 µM", "remaining binding [%]": 1.6}
{"SMILES": "COc1cnc(Nc2cccc(S(N)(=O)=O)c2)nc1N1CCN(c2ccccc2)CC1", "read-out": "binding", "method": "competition with immobilised ligand", "concentration": "1 µM", "remaining binding [%]": 100}
{"SMILES": "Cc1cnn2ncc(-c3ccnc(N(C)C)n3)c2c1", "read-out": "binding", "concentration": "1 µM", "remaining binding [%]": 9.7}
{"SMILES": "Cc1c(NC(=O)c2cc(C(N)=O)nc3cc(F)ccc23)c(C(F)(F)F)nn1Cc1ccc(C(C)(C)C)cc1", "read-out": "cell-free assay", "method": "competition with immobilised ligand", "concentration": "1 µM", "remaining binding [%]": 100}
{"SMILES": "C[C@H]1CCN(c2nccc(-c3cnn4ncccc34)n2)C1", "read-out": "binding", "concentration": "1 µM", "remaining binding [%]": 9.9}
{"SMILES": "COc1cnc(Nc2cccc(S(N)(=O)=O)c2)nc1N1CCN(c2ccccc2)C(=O)C1", "read-out": "binding", "method": "competition with immobilised ligand", "concentration": "1 µM", "remaining binding [%]": 93}
{"SMILES": "CCN1CCN(Cc2ccc(C(=O)Nc3ccc(C)c(Oc4ccc5c(c4)CC(=O)N5)c3)cc2C(F)(F)F)CC1", "read-out": "binding", "method": "competition with immobilised ligand", "concentration": "1 µM", "remaining binding [%]": 94}
